Publication PMC10422108 (Journal of Pharmaceutical Analysis, 2023)

Assays:
Lewis lung cancer (LLC) = assay: Antitumor activity in Lewis lung cancer; type: in vivo, C57BL/6J male mice; conditions: LLC mice; PTX 25 mg/kg; PTX-R 14.4, 28.8, 57.6 mg/kg; 11 day; versus control
[1] = test system: CTL1, OCT1 and OCT2 in LLC cells; assay: PTX-R uptake assay with transporter inhibitors; type: cell-based, mouse; conditions: 100 μmol/L HC-3, 60 μmol/L quinidine or 60 μmol/L cimetidine, 10 min
Outline: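 LLC cells seeded at 2 × 10^5 cells/mL, grown 48 h, PBS-washed. Preincubated 20 min with inhibitor or PBS, then 4.5 μmol/L test compound ± inhibitor for 10 min. Stopped by three cold PBS washes; lysed 30 min in cold MeOH/0.1% FA containing 100 ng/mL docetaxel internal standard. Extract dried, reconstituted in ACN:H2O 1:9, quantified by LC-MS/MS (MRM).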

With CC(=O)O[C@H]1C(=O)[C@@]2(C)[C@H]([C@H](OC(=O)c3ccccc3)[C@]3(O)C[C@H](OC(=O)[C@H](O)[C@@H](NC(=O)c4ccccc4)c4ccccc4)C(C)=C1C3(C)C)[C@]1(OC(C)=O)CO[C@@H]1C[C@@H]2O [PTX, paclitaxel] the “indices of the spleen and thymus” value (Lewis lung cancer (LLC)) was “notably reduced” and the “cellular uptake in presence of transporter inhibitors” value [1] was “no influence on PTX transport”.
